Laboratory results as given in ChEMBL document CHEMBL4190394, “Discovery of Novel Pazopanib-Based HDAC and VEGFR Dual Inhibitors Targeting Cancer Epigenetics and Angiogenesis Simultaneously” (J Med Chem, 2018).
Active and inactive are the calls of the source. The rule behind the calls is not given here.

How the values were obtained:
[1] = target: Histone deacetylase 8 (Homo sapiens, UniProt Q9BY41); assay: Inhibition of HDAC8 (unknown origin) using fluorogenic Boc-Lys(trifluoroacetyl)-AMC as substrate preincubated for 5 mins followed by substrate addition measured after 30 mins by fluorescence-based assay
[2] = system: K562; assay: Antiproliferative activity against human K562 cells after 72 hrs by MTT assay; assay type: functional, cell-based; conditions: K562, 72 h
[3] = target: Vascular endothelial growth factor receptor 1 (Homo sapiens, UniProt P17948); assay: Inhibition of VEGFR-1 (unknown origin) after 40 mins by kinase-Glo assay
Method in brief: (§1)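 Kinase-Glo luminescent assay run by a contract lab. Compound, kinase, substrate and ATP diluted in kinase buffer and incubated 40 min at room temperature. IC50 obtained by nonlinear regression of normalized dose–response.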

[4] = system: Thoracic aorta; assay: Antiangiogenic activity in Sprague-Dawley rat thoracic aorta ring assessed as reduction in micro-vessel growth at 5 uM treated every day for 6 days by matrigel-based inverted microscopic analysis relative to control; assay type: functional, tissue-based
Method in brief: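 Aortas taken from 4–6-week-old Sprague–Dawley rats, cut into 1-mm rings and embedded in Matrigel. Rings held 30 min at 37 °C, 5% CO2, then treated daily for 6 days with compound or 0.5% DMSO vehicle. Microvessel outgrowth photographed on day 7 at ×200. Three independent experiments.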

[5] = system: MOLT-4; assay: Antiproliferative activity against human MOLT4 cells after 72 hrs by MTT assay; assay type: functional, cell-based; conditions: MOLT-4, 72 h
[6] = system: HEL; assay: Antiproliferative activity against human HEL cells after 72 hrs by MTT assay; assay type: functional, cell-based
[7] = system: MDA-MB-231; assay: Antiproliferative activity against human MDA-MB-231 cells after 72 hrs by MTT assay; assay type: functional, cell-based; conditions: MDA-MB-231, 72 h
[8] = target: Histone deacetylase 1/2/3 (Homo sapiens) (UniProt Q13547+O15379+Q92769); conditions: HeLa, at 100 nM
[9] = system: KG-1; assay: Antiproliferative activity against human KG1 cells after 72 hrs by MTT assay; assay type: functional, cell-based; conditions: KG-1, 72 h
[10] = target: Mast/stem cell growth factor receptor Kit (Homo sapiens, UniProt P10721); assay: Inhibition of C-kit (unknown origin) after 40 mins by kinase-Glo assay; method in brief: as §1
[11] = target: T1, Vascular endothelial growth factor receptor 2 (Homo sapiens, UniProt P35968); assay: Inhibition of VEGFR-2 (unknown origin) after 40 mins by kinase-Glo assay; method in brief: as §1
[12] = target: Histone deacetylase 2 (Homo sapiens, UniProt Q92769)
[13] = target: Vascular endothelial growth factor receptor 3 (Homo sapiens, UniProt P35916); assay: Inhibition of VEGFR-3 (unknown origin) after 40 mins by kinase-Glo assay
[14] = system: PC-3; assay: Antiproliferative activity against human PC3 cells after 72 hrs by MTT assay; assay type: functional, cell-based; conditions: PC-3, 72 h
[15] = target: Protein deacetylase HDAC6 (Homo sapiens, UniProt Q9UBN7); assay: Inhibition of HDAC6 (unknown origin) using fluorogenic Boc-Lys(acetyl)-AMC as substrate preincubated for 5 mins followed by substrate addition measured after 30 mins by fluorescence-based assay
[16] = system: HT-29; assay: Antiproliferative activity against human HT-29 cells after 72 hrs by MTT assay; assay type: functional, cell-based; conditions: HT-29, 72 h
[17] = system: AGS; assay: Antiproliferative activity against human AGS cells after 72 hrs by MTT assay; assay type: functional, cell-based
[18] = system: HUVEC; assay: Antiangiogenic activity in human HUVEC cells assessed as reduction in capillary-like tubular network formation at 0.1 uM after 6 hrs by phase-contrast microscopy; assay type: functional, cell-based
Method in brief: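 HUVECs trypsinized and seeded at 40000/well on Matrigel polymerized 0.5 h at 37 °C. Cells held 6 h at 37 °C in M199 with 5% FBS, with compound or DMSO. Tube formation viewed and photographed by phase-contrast microscopy at 200 magnification. Three independent experiments.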

[19] = target: Platelet-derived growth factor receptor beta (Homo sapiens, UniProt P09619); assay: Inhibition of PDGFRbeta (unknown origin) after 40 mins by kinase-Glo assay; method in brief: as §1
[20] = system: HUVEC; assay: Cytotoxicity activity against HUVEC after 72 hrs by MTT assay; assay type: cell-based; conditions: Homo sapiens
Method in brief: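 HUVECs kept in RPMI1640 with 10% FBS at 37 °C, 5% CO2. Cells seeded the day before, grown 12 h, then exposed to a range of compound concentrations for 72 h. Then 0.5% MTT added for 4 h, formazan dissolved in DMSO, and absorbance read at 570 nm.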

[21] = target: Histone deacetylase; assay type: protein assay, Homo sapiens
[22] = system: HT-1080; assay: Antiproliferative activity against human HT1080 cells after 72 hrs by MTT assay; assay type: functional, cell-based; conditions: HT-1080, 72 h
[23] = target: Fibroblast growth factor receptor 1 (Homo sapiens, UniProt P11362); assay: Inhibition of FGFR1 (unknown origin) after 40 mins by kinase-Glo assay
[24] = target: Macrophage colony-stimulating factor 1 receptor (Homo sapiens, UniProt P07333); assay: Inhibition of C-fms (unknown origin) after 40 mins by kinase-Glo assay
[25] = target: T1, Vascular endothelial growth factor receptor 2; assay: Inhibition of VEGFR-2 (unknown origin) at 0.2 uM after 40 mins by kinase-Glo assay relative to control
Method in brief: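 VEGFR-2 tested at a single 200 nM concentration in a Kinase-Glo assay. Compound, kinase, substrate and ATP incubated 40 min at room temperature, then Kinase-Glo reagent added for 15 min and luminescence read. Inhibition rate reported. Replicates n ≥ 2.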

[26] = system: HeLa; assay: Antiproliferative activity against human HeLa cells after 72 hrs by MTT assay; assay type: functional, cell-based
[27] = target: T1, Vascular endothelial growth factor receptor 2; assay: Inhibition of VEGF-stimulated VEGFR2 phosphorylation in human HUVEC cells at 100 nM preincubated for 2 hrs followed by VEGF stimulation by Western blot analysis; assay type: cell-based
Method in brief: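 HUVECs pretreated 2 h with compound or DMSO, then stimulated with VEGF (50 ng/ml). Cells lysed in ice-cold RIPA and protein measured by BCA. Lysates run on SDS-PAGE and immunoblotted for phospho-VEGFR-2, with total VEGFR-2 as loading control. Detection by ECL.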

[28] = system: ACHN; assay: Antiproliferative activity against human ACHN cells after 72 hrs by MTT assay; assay type: functional, cell-based
[29] = system: HT-29; assay: Antitumor activity against human HT-29 cells xenografted in BALB/c nu mouse assessed as tumor growth level at 100 mg/kg, po administered for 25 consecutive days measured every 3 days during compound dosing relative to control; assay type: functional
Method in brief: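 HT-29 cells (1×10^7) implanted s.c. in right flank of male BALB/c-nu mice aged 5–6 weeks. At about 100 mm³ (day 10), mice randomized 6 per group and dosed orally for 25 consecutive days. Controls received PBS with 5% DMSO. T/C is mean RTV (Vt/V0) treated over control. TGI taken from final tumor weights. Student's two-tailed t test.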

T1 sequence (P35968 whole entry): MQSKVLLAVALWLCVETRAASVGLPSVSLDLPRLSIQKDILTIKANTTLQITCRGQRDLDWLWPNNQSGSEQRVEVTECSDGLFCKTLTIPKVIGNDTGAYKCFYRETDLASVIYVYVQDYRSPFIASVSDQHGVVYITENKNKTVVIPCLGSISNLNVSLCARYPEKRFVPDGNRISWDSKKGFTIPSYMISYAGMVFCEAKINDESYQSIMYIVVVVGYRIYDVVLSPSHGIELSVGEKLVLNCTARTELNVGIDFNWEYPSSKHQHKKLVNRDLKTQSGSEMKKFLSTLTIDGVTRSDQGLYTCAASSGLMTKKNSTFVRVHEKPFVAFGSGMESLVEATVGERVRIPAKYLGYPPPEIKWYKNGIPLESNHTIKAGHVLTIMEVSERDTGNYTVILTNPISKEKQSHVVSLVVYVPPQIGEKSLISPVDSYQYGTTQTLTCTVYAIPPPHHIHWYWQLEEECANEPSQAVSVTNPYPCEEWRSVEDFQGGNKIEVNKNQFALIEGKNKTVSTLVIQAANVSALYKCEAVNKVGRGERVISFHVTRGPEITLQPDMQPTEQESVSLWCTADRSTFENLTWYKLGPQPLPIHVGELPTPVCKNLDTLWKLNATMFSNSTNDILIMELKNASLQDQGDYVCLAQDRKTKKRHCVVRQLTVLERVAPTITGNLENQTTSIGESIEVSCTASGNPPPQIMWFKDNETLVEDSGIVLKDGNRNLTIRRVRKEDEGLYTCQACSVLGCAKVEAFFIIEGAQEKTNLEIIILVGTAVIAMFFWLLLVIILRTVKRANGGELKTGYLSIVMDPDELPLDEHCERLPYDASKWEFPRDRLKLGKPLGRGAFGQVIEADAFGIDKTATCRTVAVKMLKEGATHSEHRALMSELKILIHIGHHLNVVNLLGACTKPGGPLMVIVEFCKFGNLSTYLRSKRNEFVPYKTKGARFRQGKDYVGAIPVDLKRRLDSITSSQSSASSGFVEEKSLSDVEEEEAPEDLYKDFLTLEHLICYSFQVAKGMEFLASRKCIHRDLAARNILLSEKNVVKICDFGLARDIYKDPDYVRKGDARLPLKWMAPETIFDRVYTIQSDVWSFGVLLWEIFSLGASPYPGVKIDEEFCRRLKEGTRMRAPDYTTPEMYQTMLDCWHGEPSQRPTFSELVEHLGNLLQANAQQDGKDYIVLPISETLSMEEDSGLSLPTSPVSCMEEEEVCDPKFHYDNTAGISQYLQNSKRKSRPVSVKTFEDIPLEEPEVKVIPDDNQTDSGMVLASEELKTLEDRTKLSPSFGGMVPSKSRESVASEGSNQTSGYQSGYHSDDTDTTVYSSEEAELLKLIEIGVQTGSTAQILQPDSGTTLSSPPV
Protein deacetylase HDAC6, sequence (Q9UBN7 whole entry): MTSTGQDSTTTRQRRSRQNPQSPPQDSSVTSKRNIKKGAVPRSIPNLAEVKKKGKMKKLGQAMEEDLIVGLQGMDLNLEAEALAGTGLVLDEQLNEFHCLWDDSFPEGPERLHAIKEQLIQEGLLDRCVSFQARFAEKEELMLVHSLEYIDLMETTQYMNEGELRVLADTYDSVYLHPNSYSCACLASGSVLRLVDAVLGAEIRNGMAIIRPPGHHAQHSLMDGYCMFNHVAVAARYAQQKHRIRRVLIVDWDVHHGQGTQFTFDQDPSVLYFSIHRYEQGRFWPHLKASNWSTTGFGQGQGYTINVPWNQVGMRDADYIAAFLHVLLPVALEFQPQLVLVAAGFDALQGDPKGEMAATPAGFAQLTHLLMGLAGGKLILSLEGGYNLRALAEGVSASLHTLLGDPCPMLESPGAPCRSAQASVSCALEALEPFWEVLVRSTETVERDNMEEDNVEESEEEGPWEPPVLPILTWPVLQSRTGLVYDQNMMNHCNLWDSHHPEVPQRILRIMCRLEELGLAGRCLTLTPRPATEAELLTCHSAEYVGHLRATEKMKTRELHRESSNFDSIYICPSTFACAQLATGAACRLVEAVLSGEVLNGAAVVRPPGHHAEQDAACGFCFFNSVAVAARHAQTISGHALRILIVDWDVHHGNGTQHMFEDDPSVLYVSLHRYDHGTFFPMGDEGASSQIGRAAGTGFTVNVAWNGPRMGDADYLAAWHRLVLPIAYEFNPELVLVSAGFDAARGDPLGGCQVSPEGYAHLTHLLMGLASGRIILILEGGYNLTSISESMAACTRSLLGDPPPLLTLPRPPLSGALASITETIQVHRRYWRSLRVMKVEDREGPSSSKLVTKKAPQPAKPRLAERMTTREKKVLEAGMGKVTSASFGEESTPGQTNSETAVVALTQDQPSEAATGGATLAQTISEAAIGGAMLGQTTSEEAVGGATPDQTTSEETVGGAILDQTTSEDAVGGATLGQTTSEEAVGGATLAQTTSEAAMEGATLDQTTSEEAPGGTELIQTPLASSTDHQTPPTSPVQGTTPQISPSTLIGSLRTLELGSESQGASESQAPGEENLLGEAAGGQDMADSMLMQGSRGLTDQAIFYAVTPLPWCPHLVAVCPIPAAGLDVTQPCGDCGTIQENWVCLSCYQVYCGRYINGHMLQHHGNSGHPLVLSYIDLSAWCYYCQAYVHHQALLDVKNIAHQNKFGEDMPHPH
Mast/stem cell growth factor receptor Kit, sequence (P10721 whole entry): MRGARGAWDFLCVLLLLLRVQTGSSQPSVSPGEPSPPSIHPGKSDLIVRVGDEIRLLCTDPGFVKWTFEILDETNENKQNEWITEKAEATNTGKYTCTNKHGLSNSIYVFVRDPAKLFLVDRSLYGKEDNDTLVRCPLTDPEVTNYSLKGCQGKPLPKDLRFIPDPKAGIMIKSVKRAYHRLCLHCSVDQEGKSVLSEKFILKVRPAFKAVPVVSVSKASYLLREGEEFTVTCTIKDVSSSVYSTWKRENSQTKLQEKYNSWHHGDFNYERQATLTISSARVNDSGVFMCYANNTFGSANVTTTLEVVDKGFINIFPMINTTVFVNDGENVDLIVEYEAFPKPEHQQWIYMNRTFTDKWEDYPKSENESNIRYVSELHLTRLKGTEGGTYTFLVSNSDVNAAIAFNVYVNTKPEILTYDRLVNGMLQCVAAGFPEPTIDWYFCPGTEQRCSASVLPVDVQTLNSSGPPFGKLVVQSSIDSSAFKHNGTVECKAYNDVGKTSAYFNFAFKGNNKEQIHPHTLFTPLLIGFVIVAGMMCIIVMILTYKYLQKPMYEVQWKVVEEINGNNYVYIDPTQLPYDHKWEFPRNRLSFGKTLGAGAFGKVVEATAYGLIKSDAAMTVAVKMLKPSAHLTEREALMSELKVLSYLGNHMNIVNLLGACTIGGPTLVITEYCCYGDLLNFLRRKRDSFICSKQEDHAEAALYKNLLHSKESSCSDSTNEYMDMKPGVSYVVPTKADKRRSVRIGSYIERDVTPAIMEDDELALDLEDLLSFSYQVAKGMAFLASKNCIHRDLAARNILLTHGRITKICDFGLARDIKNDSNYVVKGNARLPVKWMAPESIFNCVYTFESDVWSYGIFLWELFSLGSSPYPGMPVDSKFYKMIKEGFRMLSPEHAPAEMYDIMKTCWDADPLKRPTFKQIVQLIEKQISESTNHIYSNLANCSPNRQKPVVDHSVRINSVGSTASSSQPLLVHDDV
Platelet-derived growth factor receptor beta, sequence (P09619 whole entry): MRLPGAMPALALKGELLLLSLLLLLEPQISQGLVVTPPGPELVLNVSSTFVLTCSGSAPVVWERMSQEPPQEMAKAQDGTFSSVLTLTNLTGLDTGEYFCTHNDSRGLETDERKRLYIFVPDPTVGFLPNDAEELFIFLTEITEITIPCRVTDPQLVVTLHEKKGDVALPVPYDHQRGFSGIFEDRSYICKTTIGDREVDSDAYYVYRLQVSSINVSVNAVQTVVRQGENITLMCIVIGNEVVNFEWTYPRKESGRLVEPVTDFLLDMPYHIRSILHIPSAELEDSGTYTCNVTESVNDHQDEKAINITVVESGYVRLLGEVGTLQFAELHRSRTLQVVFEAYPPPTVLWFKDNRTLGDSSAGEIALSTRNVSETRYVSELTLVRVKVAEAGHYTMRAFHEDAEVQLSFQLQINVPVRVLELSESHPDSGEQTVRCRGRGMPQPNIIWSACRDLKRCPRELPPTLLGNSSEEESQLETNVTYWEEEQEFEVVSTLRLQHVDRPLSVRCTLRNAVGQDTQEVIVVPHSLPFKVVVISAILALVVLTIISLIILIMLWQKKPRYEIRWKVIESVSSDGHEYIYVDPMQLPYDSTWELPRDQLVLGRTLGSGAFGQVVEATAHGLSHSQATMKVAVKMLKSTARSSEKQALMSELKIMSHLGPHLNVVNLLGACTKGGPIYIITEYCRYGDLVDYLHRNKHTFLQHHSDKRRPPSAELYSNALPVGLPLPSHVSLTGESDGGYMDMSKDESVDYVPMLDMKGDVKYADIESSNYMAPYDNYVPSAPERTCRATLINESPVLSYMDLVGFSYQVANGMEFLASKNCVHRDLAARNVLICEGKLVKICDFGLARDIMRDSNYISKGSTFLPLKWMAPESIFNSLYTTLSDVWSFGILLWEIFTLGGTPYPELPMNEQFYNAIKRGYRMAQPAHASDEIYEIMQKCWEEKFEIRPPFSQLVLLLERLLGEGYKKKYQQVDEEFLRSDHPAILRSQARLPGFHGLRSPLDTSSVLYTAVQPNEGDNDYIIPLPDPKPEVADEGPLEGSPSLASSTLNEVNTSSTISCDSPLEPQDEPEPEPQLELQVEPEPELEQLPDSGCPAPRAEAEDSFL
Histone deacetylase 8, sequence (Q9BY41 whole entry): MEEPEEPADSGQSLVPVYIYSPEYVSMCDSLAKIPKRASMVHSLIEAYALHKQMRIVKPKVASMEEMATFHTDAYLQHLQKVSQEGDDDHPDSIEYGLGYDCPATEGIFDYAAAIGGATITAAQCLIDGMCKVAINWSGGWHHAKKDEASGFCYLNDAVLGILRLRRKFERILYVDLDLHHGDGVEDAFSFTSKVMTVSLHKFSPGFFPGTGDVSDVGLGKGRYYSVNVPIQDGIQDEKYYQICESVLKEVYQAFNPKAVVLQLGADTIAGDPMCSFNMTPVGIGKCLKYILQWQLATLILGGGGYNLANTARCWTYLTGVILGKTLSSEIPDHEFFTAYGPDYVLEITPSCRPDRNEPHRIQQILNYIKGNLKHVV

Cc1c2ccc(N(C)c3ccnc(Nc4ccc(C(=O)NCCCCCCC(=O)NO)cc4)n3)cc2nn1C
IC50 [1]: 1660 nM
IC50 [2]: 990 nM
IC50 [3]: 35 nM
Activity [4]: Active
IC50 [5]: 310 nM
IC50 [6]: 2800 nM
IC50 [7]: 2960 nM
inhibition [8]: Active
IC50 [9]: 1600 nM
IC50 [10]: 163 nM
IC50 [11]: 46 nM
IC50 [12]: 380 nM
IC50 [13]: 113 nM
IC50 [14]: 1690 nM
IC50 [15]: 72 nM
IC50 [16]: 2510 nM
IC50 [17]: 4440 nM
Activity [18]: Active
IC50 [19]: 111 nM
IC50 [20]: 21100 nM
IC50 [21]: 3.3 nM
IC50 [22]: 1970 nM
IC50 [23]: 409 nM
IC50 [24]: 581 nM
inhibition [25]: 93%
IC50 [26]: 4360 nM
inhibition [27]: Active
IC50 [28]: > 5000 nM

O=C(CCCCCCC(=O)Nc1ccccc1)NO [VORINOSTAT]
T/C [29]: 66%
inhibition [27]: inactive
